ChEMBL document CHEMBL2311492, “Small molecule amides as potent ROR-γ selective modulators” (Bioorg Med Chem Lett, 2013)
Values after ≈ are worked out from the molar mass of the structure shown. Active and inactive are the calls of the source. The rule behind the calls is not given here.

What was measured:
Cytochrome P450 1A2 = biological target: T1, Cytochrome P450 1A2 (Homo sapiens, UniProt P05177); assay: Inhibition of CYP1A2 (unknown origin) at 10 uM; type: ADME
T1 sequence (P05177 whole entry): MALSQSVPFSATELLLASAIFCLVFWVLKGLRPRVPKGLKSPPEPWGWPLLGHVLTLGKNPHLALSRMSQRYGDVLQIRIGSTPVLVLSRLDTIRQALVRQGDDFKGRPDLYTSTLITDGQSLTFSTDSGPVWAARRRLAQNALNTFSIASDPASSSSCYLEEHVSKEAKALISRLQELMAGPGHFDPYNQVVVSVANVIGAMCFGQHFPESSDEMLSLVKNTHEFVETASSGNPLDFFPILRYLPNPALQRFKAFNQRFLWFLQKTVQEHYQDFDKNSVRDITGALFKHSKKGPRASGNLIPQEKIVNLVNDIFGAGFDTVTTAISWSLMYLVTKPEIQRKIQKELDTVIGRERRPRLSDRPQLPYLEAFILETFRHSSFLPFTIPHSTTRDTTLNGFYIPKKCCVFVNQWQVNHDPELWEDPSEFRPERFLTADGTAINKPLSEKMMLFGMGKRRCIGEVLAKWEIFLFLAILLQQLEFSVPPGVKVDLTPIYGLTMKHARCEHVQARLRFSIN

Cytochrome P450 2D6 = Cytochrome P450 2D6 (Homo sapiens, UniProt P10635); assay: Inhibition of CYP2D6 (unknown origin) at 10 uM; type: ADME
Chain of Cytochrome P450 2D6 (P10635 whole entry): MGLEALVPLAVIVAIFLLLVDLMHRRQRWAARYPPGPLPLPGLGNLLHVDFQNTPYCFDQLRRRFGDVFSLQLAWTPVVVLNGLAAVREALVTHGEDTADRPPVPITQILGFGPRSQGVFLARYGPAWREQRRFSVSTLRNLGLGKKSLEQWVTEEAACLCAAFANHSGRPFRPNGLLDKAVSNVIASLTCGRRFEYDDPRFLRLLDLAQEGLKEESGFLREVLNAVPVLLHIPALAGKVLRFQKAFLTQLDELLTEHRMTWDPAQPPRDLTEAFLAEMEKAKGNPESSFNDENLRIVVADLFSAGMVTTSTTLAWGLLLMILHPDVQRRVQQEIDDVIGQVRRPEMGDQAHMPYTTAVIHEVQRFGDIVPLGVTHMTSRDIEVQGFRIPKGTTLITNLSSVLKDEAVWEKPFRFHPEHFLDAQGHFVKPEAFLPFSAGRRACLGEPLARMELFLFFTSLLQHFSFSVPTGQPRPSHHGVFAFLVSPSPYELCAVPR

Cytochrome P450 3A4 = Cytochrome P450 3A4 (Homo sapiens, UniProt P08684); assay: Inhibition of CYP3A4 (unknown origin) at 10 uM; type: ADME
Chain of Cytochrome P450 3A4 (P08684 whole entry): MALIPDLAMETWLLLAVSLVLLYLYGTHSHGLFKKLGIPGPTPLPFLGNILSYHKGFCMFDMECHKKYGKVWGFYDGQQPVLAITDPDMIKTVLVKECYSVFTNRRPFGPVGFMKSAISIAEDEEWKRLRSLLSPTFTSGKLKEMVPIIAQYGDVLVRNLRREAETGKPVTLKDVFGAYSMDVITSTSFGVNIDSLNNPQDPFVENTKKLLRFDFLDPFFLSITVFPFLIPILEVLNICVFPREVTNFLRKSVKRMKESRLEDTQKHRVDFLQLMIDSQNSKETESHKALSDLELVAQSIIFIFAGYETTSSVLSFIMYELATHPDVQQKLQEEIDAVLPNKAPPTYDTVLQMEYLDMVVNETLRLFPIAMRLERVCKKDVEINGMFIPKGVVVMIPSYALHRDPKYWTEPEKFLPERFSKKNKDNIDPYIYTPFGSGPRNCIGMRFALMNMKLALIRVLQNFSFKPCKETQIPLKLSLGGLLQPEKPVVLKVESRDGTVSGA

[1] = Solubility of the compound in phosphate buffered saline at 100 uM at pH 7.4 after 20 hrs; type: physicochemical; conditions: buffer, pH 7.4, 20 h
Method in brief: (§1)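 100 µM compound solutions shaken at room temperature for 20 hr in PBS pH 7.4 or sodium citrate buffer pH 5.0; dissolved concentration reported in µM.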

[2] = Solubility of the compound in sodium citrate buffer at 100 uM at pH 5 after 20 hrs; type: physicochemical; conditions: pH 5, 20 h; method in brief: as §1
Cytochrome P450 2C9 = Cytochrome P450 2C9 (Homo sapiens, UniProt P11712); assay: Inhibition of CYP2C9 (unknown origin) at 10 uM; type: ADME
Chain of Cytochrome P450 2C9 (P11712 whole entry): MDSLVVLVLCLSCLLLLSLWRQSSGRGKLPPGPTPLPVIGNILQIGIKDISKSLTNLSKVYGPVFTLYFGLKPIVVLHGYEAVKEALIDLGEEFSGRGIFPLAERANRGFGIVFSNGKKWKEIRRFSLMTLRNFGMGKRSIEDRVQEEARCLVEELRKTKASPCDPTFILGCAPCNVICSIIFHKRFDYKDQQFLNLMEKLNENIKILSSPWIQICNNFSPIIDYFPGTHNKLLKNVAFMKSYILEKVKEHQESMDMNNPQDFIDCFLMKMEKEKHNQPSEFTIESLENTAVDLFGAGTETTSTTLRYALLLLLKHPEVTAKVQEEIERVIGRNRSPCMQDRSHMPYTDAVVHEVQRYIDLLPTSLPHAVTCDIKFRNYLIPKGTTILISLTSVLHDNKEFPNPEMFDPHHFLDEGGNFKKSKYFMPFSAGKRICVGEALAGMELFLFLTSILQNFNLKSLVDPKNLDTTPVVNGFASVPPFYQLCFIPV

[3] = biological target: T2, Nuclear receptor ROR-gamma (Homo sapiens, UniProt P51449); assay: Displacement of [3H]-T0903017 from GST-tagged ROR-gamma (unknown origin) after 20 hrs
T2 sequence (P51449 whole entry): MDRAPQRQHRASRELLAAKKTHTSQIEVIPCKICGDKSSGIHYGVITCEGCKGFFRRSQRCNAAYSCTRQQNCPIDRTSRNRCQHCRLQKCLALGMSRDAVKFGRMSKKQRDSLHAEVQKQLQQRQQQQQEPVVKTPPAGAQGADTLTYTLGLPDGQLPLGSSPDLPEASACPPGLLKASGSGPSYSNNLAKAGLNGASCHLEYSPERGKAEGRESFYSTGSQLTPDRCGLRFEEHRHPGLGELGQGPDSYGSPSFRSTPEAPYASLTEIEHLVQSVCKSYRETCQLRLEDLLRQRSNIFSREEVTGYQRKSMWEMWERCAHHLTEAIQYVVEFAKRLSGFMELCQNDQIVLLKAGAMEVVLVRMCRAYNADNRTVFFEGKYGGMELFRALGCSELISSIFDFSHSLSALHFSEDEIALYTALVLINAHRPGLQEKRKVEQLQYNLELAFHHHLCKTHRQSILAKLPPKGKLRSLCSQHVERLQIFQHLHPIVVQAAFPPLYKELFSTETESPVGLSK

Brain = assay: Brain penetration in C57Bl6 mouse brain at 10 mg/kg, ip after 6 hrs; type: ADME, organism-based; set-up: dose 10 mg/kg, route intraperitoneal; conditions: in vivo
[4] = Drug level in C57Bl6 mouse brain at 10 mg/kg, ip after 6 hrs; type: ADME, organism-based; set-up: dose 10 mg/kg, route intraperitoneal; conditions: read-out: Drug uptake
[5] = biological target: T3, Bile acid receptor (Homo sapiens) (UniProt Q96RI1); assay: Modulation of FXR (unknown origin)
T3 sequence (whole entry): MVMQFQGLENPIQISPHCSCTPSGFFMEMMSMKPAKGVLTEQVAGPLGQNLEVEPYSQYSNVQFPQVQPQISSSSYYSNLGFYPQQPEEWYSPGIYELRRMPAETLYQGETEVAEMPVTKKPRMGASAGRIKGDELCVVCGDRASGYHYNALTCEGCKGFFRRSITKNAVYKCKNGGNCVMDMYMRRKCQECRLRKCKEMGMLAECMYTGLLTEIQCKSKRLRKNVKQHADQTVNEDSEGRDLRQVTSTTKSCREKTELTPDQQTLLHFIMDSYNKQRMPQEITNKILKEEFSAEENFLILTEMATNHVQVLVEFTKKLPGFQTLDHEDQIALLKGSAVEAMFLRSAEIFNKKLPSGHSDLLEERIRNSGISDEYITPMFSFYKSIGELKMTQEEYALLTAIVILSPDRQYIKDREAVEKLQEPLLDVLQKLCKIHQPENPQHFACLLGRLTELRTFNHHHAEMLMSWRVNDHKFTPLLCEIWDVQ

[6] = biological target: T4, Oxysterols receptor LXR-alpha (Homo sapiens) (UniProt Q13133); assay: Modulation of LXR-alpha (unknown origin)
T4 sequence (whole entry): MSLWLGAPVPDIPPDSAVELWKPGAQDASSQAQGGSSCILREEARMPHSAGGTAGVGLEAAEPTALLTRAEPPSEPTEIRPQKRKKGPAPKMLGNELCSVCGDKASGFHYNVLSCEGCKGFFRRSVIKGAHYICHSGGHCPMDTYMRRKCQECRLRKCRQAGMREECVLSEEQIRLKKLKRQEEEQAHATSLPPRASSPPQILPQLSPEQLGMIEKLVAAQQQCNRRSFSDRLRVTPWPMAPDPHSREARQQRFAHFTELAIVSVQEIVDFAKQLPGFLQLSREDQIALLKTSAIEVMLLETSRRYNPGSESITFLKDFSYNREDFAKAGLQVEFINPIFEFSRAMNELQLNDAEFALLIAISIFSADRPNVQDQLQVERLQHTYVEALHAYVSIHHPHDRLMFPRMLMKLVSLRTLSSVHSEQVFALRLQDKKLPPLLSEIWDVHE

[7] = Plasma concentration in C57Bl6 mouse at 10 mg/kg, ip after 6 hrs; type: ADME, organism-based; set-up: dose 10 mg/kg, route intraperitoneal

SMILES	inhibition (INH) (Cytochrome P450 1A2) [%]	inhibition (INH) (Cytochrome P450 2D6) [%]	inhibition (INH) (Cytochrome P450 3A4) [%]	solubility [1] [µM]	solubility [2] [µM]	inhibition (INH) (Cytochrome P450 2C9) [%]	IC50 [3]	other results
COc1ccc(C(CC(=O)N2CC(C)CC(C)C2)c2c(O)cc(OC)cc2OC)cc1 (stereo not drawn)	4	-7	75	18 (≈ 7.7 µg/mL)	19.5 (≈ 8.34 µg/mL)	65		
COc1ccc(C(CC(=O)NC2CCCC2)c2c(O)cc(OC)cc2OC)cc1 (stereo not drawn)							Not Active	
COc1cc(O)c(C(CC(=O)N2CC(C)CC(C)C2)c2ccc3c(c2)OCO3)c(OC)c1 (stereo not drawn)	3	15	97	15.6 (≈ 6.89 µg/mL)	15.2 (≈ 6.71 µg/mL)	92		Drug uptake (Brain): 260%; concentration at 6 h [4]: 780 nM; Activity [5]: inactive; Activity [6]: inactive; concentration at 6 h [7]: 300 nM
COc1ccc(C(CC(=O)N2CCCC2)c2c(O)cc(OC)cc2OC)cc1 (stereo not drawn)							Not Active	
COc1ccc(C(CC(=O)NCc2ccccc2)c2c(O)cc(OC)cc2OC)cc1 (stereo not drawn)							Not Active	
COc1ccc(C(CC(=O)N2CCCCC2)c2c(O)cc(OC)cc2OC)cc1 (stereo not drawn)							Not Active	
COc1ccc(C(CC(=O)N2CCOCC2)c2c(O)cc(OC)cc2OC)cc1 (stereo not drawn)							Not Active	
COc1cc(O)c(C(CC(=O)N2CC(C)CC(C)C2)c2ccccc2OC)c(OC)c1 (stereo not drawn)	-22	-11	70	12.7 (≈ 5.43 µg/mL)	6 (≈ 2.57 µg/mL)	53		
